Measured values as given in ChEMBL document CHEMBL1123812, “Pyrroloisoquinoline antidepressants. 2. In-depth exploration of structure-activity relationships” (J Med Chem, 1987).
Blank lines part the entries; values can stand above or below the compound they belong to. Active and inactive are the calls of the source.

Legend:
[1] = biological target: Norepinephrine transporter (Rattus norvegicus, UniProt Q9WTR4); test: Inhibition of uptake of tritiated norepinephrine (NE) in rat synaptosomes; type: subcellular, Brain
Chain of Norepinephrine transporter (Q9WTR4 whole entry): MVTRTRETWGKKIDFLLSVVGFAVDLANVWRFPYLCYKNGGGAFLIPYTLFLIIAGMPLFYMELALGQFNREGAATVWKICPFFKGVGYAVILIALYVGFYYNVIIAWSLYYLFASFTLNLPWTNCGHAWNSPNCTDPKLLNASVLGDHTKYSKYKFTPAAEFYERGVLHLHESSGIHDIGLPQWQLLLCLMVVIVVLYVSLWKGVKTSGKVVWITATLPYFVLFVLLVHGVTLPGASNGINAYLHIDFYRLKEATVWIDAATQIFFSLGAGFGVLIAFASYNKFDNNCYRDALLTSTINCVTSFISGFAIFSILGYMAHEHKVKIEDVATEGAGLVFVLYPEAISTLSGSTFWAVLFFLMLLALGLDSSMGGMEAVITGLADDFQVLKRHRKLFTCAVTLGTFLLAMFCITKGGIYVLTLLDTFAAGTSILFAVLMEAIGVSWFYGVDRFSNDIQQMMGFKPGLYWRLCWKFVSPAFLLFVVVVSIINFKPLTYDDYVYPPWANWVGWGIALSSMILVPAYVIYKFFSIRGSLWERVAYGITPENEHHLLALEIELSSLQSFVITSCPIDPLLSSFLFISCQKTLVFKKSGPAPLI

[2] = species: Mus musculus; test: Gross behavioral effects ascertained in mice; S indicates significant stimulant properties.; type: functional, organism-based
In short: (§1)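 Male Swiss Webster mice, 18–24 g, three per dose, given ip doses of 1, 3, 10, 30, 100 and 300 mg/kg. Observed for gross behavior and held for 4 days. Scored as weak (W), stimulant (S), depressant (D) or convulsant (C).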

[3] = species: Mus musculus; test: Antagonism of tetrabenazine (TBZ)-induced depression in mice measured for ptosis; type: functional; details: Mus musculus; read-out: ED50
In short: (§2)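 Nonfasted male Swiss Webster mice, 18–24 g, ten per dose level and in saline controls. Test compound given ip 30 min before tetrabenazine 32 mg/kg ip; dose expressed as free base. Motor activity and ptosis scored. Control response ≤90% corrected by Abbott's formula.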

[4] = biological target: D(2) dopamine receptor (Rattus norvegicus) (UniProt P61169); test: Binding affinity towards dopamine receptor D2 at 1.0 uM concentration
Chain of D(2) dopamine receptor (Rattus norvegicus) (P61169 whole entry): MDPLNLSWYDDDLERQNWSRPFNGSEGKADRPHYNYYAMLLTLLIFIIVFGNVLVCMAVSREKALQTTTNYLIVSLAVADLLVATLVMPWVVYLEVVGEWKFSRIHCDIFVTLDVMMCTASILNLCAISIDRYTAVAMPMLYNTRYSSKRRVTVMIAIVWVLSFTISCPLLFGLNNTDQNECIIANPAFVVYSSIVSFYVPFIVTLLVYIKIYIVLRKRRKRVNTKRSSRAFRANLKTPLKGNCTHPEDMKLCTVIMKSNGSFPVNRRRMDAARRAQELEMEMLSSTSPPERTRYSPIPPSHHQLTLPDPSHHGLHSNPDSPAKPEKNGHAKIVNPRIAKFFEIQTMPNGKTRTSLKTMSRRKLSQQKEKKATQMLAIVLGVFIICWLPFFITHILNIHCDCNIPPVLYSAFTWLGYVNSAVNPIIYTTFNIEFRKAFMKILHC
In short: (§3)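 Rat brain crude synaptic membranes in 20 mM NaHEPES pH 7.5. Ligands: α1 cortex […] 0.4 nM, nonspecific with (-)-NE 100 μM, 30 min at 25 °C. […] D2 striatum [3H]spiperone 0.05 nM with (+)-butaclamol 1 μM, 45 min at 37 °C. S1 cortex [3H]5-HT 1 nM plus glutathione and MgCl2, with 5-HT 10 μM, 20 min at 37 °C. […] Samples filtered on GF/B and counted.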

[5] = biological target: T1, Adrenergic receptor alpha-1 (Rattus norvegicus, UniProt P15823+P23944+P43140); test: Binding affinity towards alpha-1 adrenergic receptor; type: protein assay
T1 sequence (P15823 whole entry): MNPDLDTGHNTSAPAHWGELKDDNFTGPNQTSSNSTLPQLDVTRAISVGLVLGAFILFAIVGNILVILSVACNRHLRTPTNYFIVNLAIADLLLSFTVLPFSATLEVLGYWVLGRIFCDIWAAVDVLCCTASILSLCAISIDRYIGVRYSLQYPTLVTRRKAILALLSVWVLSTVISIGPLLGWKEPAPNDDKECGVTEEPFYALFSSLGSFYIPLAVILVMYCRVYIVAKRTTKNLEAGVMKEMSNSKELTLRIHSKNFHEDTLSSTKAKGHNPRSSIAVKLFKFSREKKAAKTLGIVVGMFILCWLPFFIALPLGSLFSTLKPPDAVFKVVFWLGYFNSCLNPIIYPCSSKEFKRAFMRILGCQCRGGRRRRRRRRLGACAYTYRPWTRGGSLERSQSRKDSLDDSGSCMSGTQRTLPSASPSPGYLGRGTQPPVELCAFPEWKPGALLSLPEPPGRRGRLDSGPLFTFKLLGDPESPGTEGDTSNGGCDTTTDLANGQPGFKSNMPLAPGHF
T1 sequence (P23944 whole entry): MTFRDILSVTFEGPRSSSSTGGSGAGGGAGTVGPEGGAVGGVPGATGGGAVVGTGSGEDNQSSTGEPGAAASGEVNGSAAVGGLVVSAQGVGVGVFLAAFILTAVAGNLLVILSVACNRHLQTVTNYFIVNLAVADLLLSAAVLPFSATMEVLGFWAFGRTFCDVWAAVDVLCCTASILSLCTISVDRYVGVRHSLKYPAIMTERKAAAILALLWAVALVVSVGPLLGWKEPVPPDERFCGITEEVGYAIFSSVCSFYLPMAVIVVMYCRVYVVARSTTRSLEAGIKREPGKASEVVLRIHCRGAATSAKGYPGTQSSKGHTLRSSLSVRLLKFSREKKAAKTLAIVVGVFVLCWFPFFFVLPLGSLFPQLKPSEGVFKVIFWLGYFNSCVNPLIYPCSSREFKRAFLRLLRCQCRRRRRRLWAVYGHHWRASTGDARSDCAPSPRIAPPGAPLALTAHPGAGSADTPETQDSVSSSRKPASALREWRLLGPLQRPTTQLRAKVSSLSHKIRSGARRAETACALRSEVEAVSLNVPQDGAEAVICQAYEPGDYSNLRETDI
T1 sequence (P43140 whole entry): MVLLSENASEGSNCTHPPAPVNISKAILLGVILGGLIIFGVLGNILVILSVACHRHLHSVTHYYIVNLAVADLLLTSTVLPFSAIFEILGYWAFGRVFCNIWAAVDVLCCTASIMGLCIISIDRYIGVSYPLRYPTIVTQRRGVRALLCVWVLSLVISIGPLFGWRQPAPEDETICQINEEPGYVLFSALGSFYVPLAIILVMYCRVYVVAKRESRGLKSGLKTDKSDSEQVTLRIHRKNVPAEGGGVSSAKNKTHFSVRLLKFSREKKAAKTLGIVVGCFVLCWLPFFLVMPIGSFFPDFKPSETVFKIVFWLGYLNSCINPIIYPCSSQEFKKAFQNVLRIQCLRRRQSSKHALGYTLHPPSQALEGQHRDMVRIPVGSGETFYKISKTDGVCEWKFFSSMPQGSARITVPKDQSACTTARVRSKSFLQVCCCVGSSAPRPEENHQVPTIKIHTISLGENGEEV

[6] = biological target: Adrenergic receptor alpha-2 (Rattus norvegicus) (UniProt P22086+P19328+P22909); test: Binding affinity towards alpha-2 adrenergic receptor at 1.0 uM concentration; type: protein assay
[7] = biological target: Muscarinic acetylcholine receptor (Rattus norvegicus) (UniProt P08482+P08483+P08485+P08911+P10980); test: Binding affinity towards Muscarinic acetylcholine receptor at 1.0 uM concentration; type: protein assay
[8] = species: Mus musculus; test: Antagonism of tetrabenazine (TBZ)-induced depression measured in mice by motor activity; type: functional; details: Mus musculus; read-out: ED50; in short: as §2
[9] = biological target: D(1A) dopamine receptor (Rattus norvegicus) (UniProt P18901); test: Binding affinity towards dDopamine receptor D1 at 1.0 uM concentration; in short: as §3
Chain of D(1A) dopamine receptor (Rattus norvegicus) (P18901 whole entry): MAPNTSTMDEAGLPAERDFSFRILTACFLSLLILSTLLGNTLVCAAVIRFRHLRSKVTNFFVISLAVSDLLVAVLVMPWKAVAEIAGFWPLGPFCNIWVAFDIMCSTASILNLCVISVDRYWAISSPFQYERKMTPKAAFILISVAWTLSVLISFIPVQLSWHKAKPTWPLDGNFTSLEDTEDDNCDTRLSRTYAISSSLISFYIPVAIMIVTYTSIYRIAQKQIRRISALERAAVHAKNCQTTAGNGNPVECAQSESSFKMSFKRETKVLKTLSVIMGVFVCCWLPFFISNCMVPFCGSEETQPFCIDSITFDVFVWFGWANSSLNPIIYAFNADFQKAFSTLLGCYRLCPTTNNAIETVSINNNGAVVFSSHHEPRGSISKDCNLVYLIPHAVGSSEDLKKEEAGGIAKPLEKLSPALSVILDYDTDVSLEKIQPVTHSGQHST

[10] = biological target: Sodium-dependent dopamine transporter (Rattus norvegicus, UniProt P23977); test: Inhibition of the uptake of tritiated dopamine (DA) in rat synaptosomes; type: subcellular, Brain
Chain of Sodium-dependent dopamine transporter (P23977 whole entry): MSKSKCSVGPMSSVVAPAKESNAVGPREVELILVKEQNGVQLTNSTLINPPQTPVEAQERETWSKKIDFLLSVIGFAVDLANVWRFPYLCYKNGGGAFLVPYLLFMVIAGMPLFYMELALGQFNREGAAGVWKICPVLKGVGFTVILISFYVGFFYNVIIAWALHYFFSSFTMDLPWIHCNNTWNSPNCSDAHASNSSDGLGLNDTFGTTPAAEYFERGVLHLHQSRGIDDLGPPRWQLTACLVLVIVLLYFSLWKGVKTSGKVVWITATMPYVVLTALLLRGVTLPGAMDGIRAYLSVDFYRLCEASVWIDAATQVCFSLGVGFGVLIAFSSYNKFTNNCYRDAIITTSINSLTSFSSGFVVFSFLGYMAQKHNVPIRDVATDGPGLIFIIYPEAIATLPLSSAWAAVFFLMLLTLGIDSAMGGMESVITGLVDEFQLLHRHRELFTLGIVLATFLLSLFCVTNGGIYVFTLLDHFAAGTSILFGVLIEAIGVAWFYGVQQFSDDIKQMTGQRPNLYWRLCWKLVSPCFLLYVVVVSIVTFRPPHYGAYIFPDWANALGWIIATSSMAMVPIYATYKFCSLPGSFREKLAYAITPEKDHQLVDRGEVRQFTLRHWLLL

[11] = biological target: Serotonin 2 (5-HT2) receptor (Rattus norvegicus, UniProt P30994+P08909+P14842); test: (§4) Binding affinity towards 5-hydroxytryptamine 2 receptor at 1.0 uM concentration; type: protein assay
[12] = tested on: Mus musculus; test: Ability to antagonise tetrabenazine (TBZ)-induced depression measured in mice for ptosis by 10 mg/kg i.p. dose; inactive (<10% antagonism) at 30 mgjkg is represented as I-30.; type: functional, organism-based; design: dose 10 mg/kg
In short: (§5)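 Swiss Webster male albino mice, nonfasted, 18–24 g, 10 per dose and in saline control. Compound given ip 30 min before TBZ 32 mg/kg ip. Motor activity and ptosis scored. Response corrected by Abbott's formula when control response was 90% or less. Doses expressed as free base.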

[13] = tested on: Mus musculus; test: (§6) Ability to antagonise intraperitoneal dose; inactive (<10% antagonism) at 30 mgjkg is represented as I-30.; type: functional, organism-based; in short: as §5
[14] = tested on: Rattus norvegicus; test: Ability to inhibit the uptake of tritiated serotonin(5-HT) at 0.1 mg/kg concentration; type: functional
[15] = species: Mus musculus; test: Gross behavioral effects ascertained in mice; D indicates significant depressant properties.; type: functional, organism-based
In short: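 Male Swiss Webster albino mice, 18–24 g, three per dose, given ip 1, 3, 10, 30, 100 and 300 mg/kg. Gross behaviour observed and held 4 days. Estimated LD50 range from lethality count on day 4. Scored as weak stimulant/depressant, significant stimulant, significant depressant or overt convulsant.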

[16] = species: Rattus norvegicus; test: Ability to inhibit the uptake of tritiated serotonin(5-HT) at 1 uM concentration; type: functional
In short: (§7)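 Rat synaptosomal uptake as above: striatal P2 for [3H]DA (50–300 nM, 3 min) and cortical P2 for [3H]5-HT (100–200 nM, 6 min). 37 °C after 10-min preincubation with compound. […] Blanks incubated in ice water. Filter-retained tritium counted by liquid scintillation.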

[17] = species: Rattus norvegicus; test: Ability to inhibit the uptake of tritiated dopamine (DA) at 1 uM concentration; type: functional; in short: as §7
[18] = species: Rattus norvegicus; test: Ability to inhibit the uptake of tritiated norepinephrine (NE) at 0.1 uM concentration; type: functional
In short: (§8)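 Male Wistar rat brain synaptosomes (P2 fraction): hypothalamus for NE, striatum for DA, cerebral cortex for 5-HT. Buffer is Tris- or HEPES-buffered salt medium with glucose, ascorbate and nialamide, pH 7.4 at 37 °C. Preincubated 10 min at 37 °C with compound. Uptake started with [3H]NE 100–300 nM, [3H]DA 50–300 nM or [3H]5-HT 100–200 nM, incubated 3 min (DA) or 6–10 min (NE, 5-HT). Blanks held on ice. Filtered, counted by scintillation.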

[19] = biological target: Sodium-dependent serotonin transporter (Rattus norvegicus) (UniProt P31652); test: Inhibition of tritiated serotonin(5-HT) uptake at 0.1 uM concentration; type: functional; in short: as §8
Chain of Sodium-dependent serotonin transporter (Rattus norvegicus) (P31652 whole entry): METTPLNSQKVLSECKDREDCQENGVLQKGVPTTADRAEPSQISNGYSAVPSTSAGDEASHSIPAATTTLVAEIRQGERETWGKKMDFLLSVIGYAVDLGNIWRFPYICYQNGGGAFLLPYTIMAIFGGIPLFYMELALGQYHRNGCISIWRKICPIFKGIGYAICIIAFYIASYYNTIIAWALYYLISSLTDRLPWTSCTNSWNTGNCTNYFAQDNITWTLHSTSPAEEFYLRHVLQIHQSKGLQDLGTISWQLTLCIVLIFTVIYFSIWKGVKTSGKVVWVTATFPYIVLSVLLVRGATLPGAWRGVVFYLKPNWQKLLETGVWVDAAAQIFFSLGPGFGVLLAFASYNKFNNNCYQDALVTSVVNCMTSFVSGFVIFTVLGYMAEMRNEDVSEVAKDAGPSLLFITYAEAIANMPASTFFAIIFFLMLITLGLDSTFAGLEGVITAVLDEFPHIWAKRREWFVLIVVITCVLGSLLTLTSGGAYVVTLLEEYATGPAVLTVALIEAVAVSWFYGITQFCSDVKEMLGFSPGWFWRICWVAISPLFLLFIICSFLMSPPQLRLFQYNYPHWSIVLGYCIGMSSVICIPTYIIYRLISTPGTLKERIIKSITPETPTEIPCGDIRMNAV

[20] = biological target: Serotonin 2 (5-HT2) receptor (Rattus norvegicus) (UniProt P30994+P08909+P14842); test: as §4; type: protein assay; in short: as §3
Chain of Serotonin 2 (5-HT2) receptor (Rattus norvegicus) (P08909 whole entry, looked up): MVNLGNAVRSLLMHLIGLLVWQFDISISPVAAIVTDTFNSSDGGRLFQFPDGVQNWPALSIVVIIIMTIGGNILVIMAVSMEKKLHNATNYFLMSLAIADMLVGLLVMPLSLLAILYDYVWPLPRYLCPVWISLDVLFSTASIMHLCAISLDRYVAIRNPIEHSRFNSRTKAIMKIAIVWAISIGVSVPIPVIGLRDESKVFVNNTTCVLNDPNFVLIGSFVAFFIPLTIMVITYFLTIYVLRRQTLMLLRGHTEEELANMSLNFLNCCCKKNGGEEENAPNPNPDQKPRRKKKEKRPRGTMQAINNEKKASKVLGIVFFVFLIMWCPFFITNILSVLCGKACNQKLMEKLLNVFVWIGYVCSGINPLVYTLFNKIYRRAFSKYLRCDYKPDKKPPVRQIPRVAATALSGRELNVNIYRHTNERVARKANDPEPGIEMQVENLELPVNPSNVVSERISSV
Chain of Serotonin 2 (5-HT2) receptor (Rattus norvegicus) (P14842 whole entry, looked up): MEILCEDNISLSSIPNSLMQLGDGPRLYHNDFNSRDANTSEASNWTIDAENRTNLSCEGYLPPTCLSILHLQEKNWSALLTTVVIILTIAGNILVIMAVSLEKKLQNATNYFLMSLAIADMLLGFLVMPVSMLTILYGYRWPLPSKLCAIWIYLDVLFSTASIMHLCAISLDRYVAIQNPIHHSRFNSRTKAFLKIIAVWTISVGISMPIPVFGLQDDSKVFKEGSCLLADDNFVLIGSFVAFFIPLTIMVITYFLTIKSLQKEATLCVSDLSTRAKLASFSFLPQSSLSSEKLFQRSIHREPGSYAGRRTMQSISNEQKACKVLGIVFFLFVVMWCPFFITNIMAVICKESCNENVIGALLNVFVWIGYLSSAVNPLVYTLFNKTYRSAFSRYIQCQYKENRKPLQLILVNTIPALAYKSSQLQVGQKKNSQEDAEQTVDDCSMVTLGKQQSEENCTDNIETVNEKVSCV
Chain of Serotonin 2 (5-HT2) receptor (Rattus norvegicus) (P30994 whole entry, looked up): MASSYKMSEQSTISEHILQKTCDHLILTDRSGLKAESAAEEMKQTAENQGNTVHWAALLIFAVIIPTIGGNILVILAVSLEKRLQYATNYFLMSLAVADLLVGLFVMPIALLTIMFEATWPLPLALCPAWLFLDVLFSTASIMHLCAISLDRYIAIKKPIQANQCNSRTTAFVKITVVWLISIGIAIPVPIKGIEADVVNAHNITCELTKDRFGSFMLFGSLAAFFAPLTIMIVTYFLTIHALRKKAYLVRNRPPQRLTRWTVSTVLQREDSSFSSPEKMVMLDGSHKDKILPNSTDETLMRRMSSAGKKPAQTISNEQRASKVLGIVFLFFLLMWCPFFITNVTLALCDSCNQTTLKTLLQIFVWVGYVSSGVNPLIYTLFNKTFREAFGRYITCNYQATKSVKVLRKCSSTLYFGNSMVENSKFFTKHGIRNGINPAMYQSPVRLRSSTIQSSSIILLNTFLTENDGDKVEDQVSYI

[21] = biological target: Serotonin 1 (5-HT1) receptor (Rattus norvegicus) (UniProt P28564+P30940+P19327+P28565); test: Binding affinity towards serotonin S1 receptor at 1.0 uM; type: protein assay; in short: as §3
[22] = species: Rattus norvegicus; test: Ability to inhibit the uptake of tritiated norepinephrine (NE); type: functional; in short: as §8
[23] = species: Mus musculus; test: Gross behavioral effects ascertained in mice; W indicates weak stimulant or depressant activity of little significance.; type: functional, organism-based; in short: as §1
[24] = biological target: Sodium-dependent dopamine transporter (Rattus norvegicus) (UniProt P23977); test: Inhibition of tritiated dopamine (DA) uptake at 0.1 uM concentration; type: functional; in short: as §8
Chain of Sodium-dependent dopamine transporter (Rattus norvegicus) (P23977 whole entry): as the sequence (P23977 whole entry) above

[25] = species: Rattus norvegicus; test: Ability to inhibit the uptake of tritiated dopamine (DA) 0.1 uM concentration; type: functional; in short: as §8
[26] = biological target: Sodium-dependent serotonin transporter (Rattus norvegicus) (UniProt P31652); test: Ability to inhibit the uptake of [3H]- serotonin(5-HT) 0.1 uM concentration at rat brain synaptosomes; type: functional, subcellular; in short: as §8
[27] = biological target: Norepinephrine transporter (Rattus norvegicus) (UniProt Q9WTR4); test: Ability to inhibit the uptake of [3H]norepinephrine (NE) 0.1 uM concentration at rat brain synaptosomes; type: functional, subcellular; in short: as §8
Chain of Norepinephrine transporter (Rattus norvegicus) (Q9WTR4 as listed by the source): as the sequence (Q9WTR4 whole entry) above

[28] = species: Rattus norvegicus; test: Ability to inhibit the uptake of tritiated serotonin(5-HT) %inhibition; type: functional
In short: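 Rat brain synaptosomes (male Wistar P2 fraction) from hypothalamus (NE), striatum (DA) or cerebral cortex (5-HT), in Tris or HEPES Krebs-type medium with nialamide, pH 7.4. Preincubation 10 min at 37 °C with compound. Then [3H]NE 100–300 nM, [3H]DA 50–300 nM or [3H]5-HT 100–200 nM added for 3 min (DA) or 6–10 min (NE, 5-HT). Blanks kept on ice. Filtration and scintillation counting. Percent inhibition at 0.100 μM when weak.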

[29] = tested on: Mus musculus; test: Ability to antagonise intraperitoneal dose; inactive (<10% antagonism) at 30 mg/kg is represented as I-30.; type: functional, organism-based; design: dose 30 mg/kg; in short: as §2
[30] = tested on: Mus musculus; test: as §6; type: functional, organism-based; in short: as §2; remark: listed apart in the source

SMILES: c1ccc([C@@H]2CN3CCC[C@H]3c3ccsc32)cc1
ED50 [12]: inactive
ED50 [13]: inactive
inhibition in vivo at 0.1 mg/kg [14]: 28%
behavior [15]: Significant depressant

SMILES: Clc1ccc([C@@H]2CN3CCC[C@H]3c3ccccc32)c(Cl)c1
Inhibition [16]: 52%
Inhibition [17]: 34%
Inhibition [18]: 31%

SMILES: Br.c1csc([C@@H]2CN3CCC[C@H]3c3ccsc32)c1
Inhibition [28]: 2%
ED50 [29]: inactive
behavior [15]: Significant depressant
ED50 [30]: inactive

More lines, main results first:

Ki [1]: 0.74 nM
inhibition [4]: 65%
Ki [5]: 252 nM
inhibition [6]: 70%
inhibition [7]: 3%
inhibition [9]: 27%
Ki [10]: 5.1 nM
SMILES: Br.Oc1ccc([C@@H]2CN3CCC[C@@H]3c3ccccc32)cc1
behavior [2]: Stimulant
ED50 [3]: 0.09 mg/kg
ED50 [8]: 0.4 mg/kg

Ki [1]: 41.3 nM
Ki [11]: 54 nM
Ki [10]: 9.8 nM
SMILES: O=C(Nc1ccccc1)Nc1ccc([C@@H]2CN3CCC[C@H]3c3ccccc32)cc1
ED50 [3]: 10 mg/kg
ED50 [8]: > 60 mg/kg

inhibition [19]: 21%
inhibition [20]: 5%
inhibition [21]: -9%
Ki [22]: ~100 nM
inhibition [4]: 48%
inhibition [24]: 38%
SMILES: Br.Fc1ccc([C@@H]2CN3CCC[C@H]3c3cc(F)ccc32)cc1
ED50 [3]: 1.6 mg/kg
behavior [23]: Partial stimulant
ED50 [8]: > 60 mg/kg

Ki [25]: 1000 nM
inhibition [26]: 11%
inhibition [27]: 27%
SMILES: c1ccc([C@@H]2CN3CCCC[C@H]3c3ccccc32)cc1
behavior [23]: Weak
